S100A4 MyoIIA: blocks human S100A4 binding to myosin IIA peptide | P26447 | S100A4/TAMRA-MyoIIA peptide fluorescence polarization | inhibition, % at 10.7 µM | 0.14% of 360,000 active;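 active = mean inhibition of at least 70% across replicates, with every replicate also reaching that level; inconclusive = mean inhibition reaches 70% but some replicates fall short; inactive = mean inhibition below 70%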
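incubation = readout 5 min after mixing, signal stable up to 60 min | system = S100A4 monomer protein | buffer or medium = HEPES pH 7.2 with CaCl2, KCl, NaCl, DTT, Triton | benchmarks = neutral control DMSO, positive control TFP | also added = fluorescent myosin IIA peptide, 5 nM | compound dosing = one concentration per compound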
E-selectin induc: induces E-selectin expression in human endothelial cells | P16581 | activation, % at 7.58 µM | 0.37% of 260,000 active | HUVEC E-selectin immunofluorescence imaging; normalized: neutral wells 0, TNF-alpha wells 100;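 active = mean E-selectin-positive cell signal at least 10% of the positive control, reached in at least 60% of replicates, without over 20% cell loss; inconclusive = no rule given, readout overlaps actives, possibly toxicity-flagged; inactive = the rest, including those meeting only one limit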
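Read-out: % PE-positive cells | Test system: HUVEC | Doses: One compound dose added by pin transfer | Buffer or medium: EGM-2 over gelatin coat | Signal: Immunofluorescence imaging | Benchmarks: TNF-alpha, DMSO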
Ecoli rRNA inh: selective bacterial rRNA inhibition in E. coli; E. coli WT GFP vs humanized-ribosome RFP mutants, fluorescence, 24 h; stronger effect = lower value; DMSO median 0, no signal -100; GFP signal change (wild-type ribosome), % (test concentration not listed); 1.6% of 350,000 active; AID 720706;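 active = significant combined selectivity score with lowered wild-type GFP, culture density cut under 30%, mutant RFP and density less affected; inactive = any of these conditions unmet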
AF4-AF9 inh: blocks AF4 peptide binding to human AF9 | P42568 | 0.47% of 350,000 active | AlphaScreen, biotin-AF4 peptide binding to FLAG-AF9 | inhibition, % at 10 µM;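 active = every replicate reaching a set inhibition limit, whatever the replicate mean, cut at about 25% in these data; inconclusive = mean inhibition reaches that limit but some replicates miss it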;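 also: 0% = plate neutral control median and 100% = total signal loss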
SIRT5 inh: inhibitors of human sirtuin-5 desuccinylase | 1.1% of 330,000 active | Purified SirT5, succinyl-peptide AMC, trypsin-coupled fluorescence | Q9NXA8 | inhibition, % at 15 µM; in the data active = inhibition above about 15%; inconclusive = no clear call, values can overlap the other calls
ERAP1 inh: blocks human ERAP1 aminopeptidase activity; Q9NZ08; inhibition, % at 10.7 µM; recombinant ERAP1, Leu-AMC fluorescence, 60 min; AID 652197; 0.15% of 340,000 active;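 active = mean replicate inhibition of at least 30%, or all replicates individually reaching that 30% level; inactive = mean below 30% and not every replicate reaching it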;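 also: 0% = neutral control wells and 100% = L-leucinethiol positive control wells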
Target sequence (Q9NZ08 whole entry, looked up): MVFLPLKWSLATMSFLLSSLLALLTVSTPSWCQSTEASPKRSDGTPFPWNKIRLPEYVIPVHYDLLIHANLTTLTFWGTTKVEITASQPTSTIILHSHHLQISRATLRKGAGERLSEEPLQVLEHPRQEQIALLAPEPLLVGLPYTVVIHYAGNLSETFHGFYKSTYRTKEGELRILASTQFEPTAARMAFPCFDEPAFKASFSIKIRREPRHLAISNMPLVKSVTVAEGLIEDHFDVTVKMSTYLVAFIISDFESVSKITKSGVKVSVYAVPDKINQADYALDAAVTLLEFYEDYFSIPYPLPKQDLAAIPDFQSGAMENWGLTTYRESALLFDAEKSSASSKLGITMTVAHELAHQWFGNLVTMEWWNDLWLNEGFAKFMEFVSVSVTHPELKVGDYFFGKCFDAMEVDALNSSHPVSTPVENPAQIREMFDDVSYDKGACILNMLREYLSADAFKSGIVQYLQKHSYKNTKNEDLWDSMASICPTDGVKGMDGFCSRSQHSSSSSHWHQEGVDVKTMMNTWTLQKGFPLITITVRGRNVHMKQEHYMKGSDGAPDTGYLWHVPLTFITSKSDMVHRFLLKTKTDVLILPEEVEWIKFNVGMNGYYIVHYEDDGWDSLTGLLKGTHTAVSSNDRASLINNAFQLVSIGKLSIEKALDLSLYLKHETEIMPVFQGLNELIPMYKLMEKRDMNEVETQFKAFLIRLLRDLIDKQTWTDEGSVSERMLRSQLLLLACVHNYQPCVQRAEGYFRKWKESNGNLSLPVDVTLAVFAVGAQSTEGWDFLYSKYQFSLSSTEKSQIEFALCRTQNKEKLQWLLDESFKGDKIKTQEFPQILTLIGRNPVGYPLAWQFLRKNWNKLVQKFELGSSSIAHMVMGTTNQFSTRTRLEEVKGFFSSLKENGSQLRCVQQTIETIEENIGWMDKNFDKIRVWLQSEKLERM
Active calls of the source: *; ? = inconclusive; nt = not tested or not shown. In the library only some 3.4% were active in any assay of this set; here they are far more common.

SMILES	S100A4 MyoIIA	E-selectin induc	Ecoli rRNA inh	AF4-AF9 inh	SIRT5 inh	ERAP1 inh
COCC(=O)Nc1ccc2c(c1)C(=O)N(C)[C@@H]1CC[C@@H](CC(=O)O)O[C@H]1CO2	nt	0	2	nt	nt	nt
NCC(c1ccc(Cl)cc1Cl)c1c[nH]c2ccccc12 (centres undefined)	-5	0	-9	2	1	-1
CCCNC(=O)N1CC2(CN(Cc3ccccn3)C2)c2c(n(C)c3cc(OC)ccc23)[C@@H]1CO	nt	0	1	16	nt	nt
C[C@@H]1CN([C@@H](C)CO)C(=O)c2cc(NS(=O)(=O)c3ccc(Cl)cc3)ccc2O[C@H]1CN(C)Cc1ccccc1	10	nt	-3	25*	4	2
O=C(C[C@H]1CC[C@H](NC(=O)Cc2cccnc2)[C@@H](CO)O1)NCc1ccc2c(c1)OCO2	11	-1	2	-12	1	4
C[C@@H]1CCCCO[C@@H](CN(C)S(=O)(=O)c2cccs2)[C@H](C)CN([C@@H](C)CO)C(=O)c2cc(NC(=O)c3ccccc3)ccc2O1	nt	0	-3	nt	nt	nt
S=C(NCc1ccccc1)N1CCn2cccc2C1c1ccncc1 (centres undefined)	2	nt	-5	-1	-1	4
O=C(C[C@H]1CC[C@@H](NC(=O)c2ccccc2)[C@H](CO)O1)NCCc1ccncc1	28	0	-1	-1	32*	-1
COCCCNC(=O)CN(CCc1ccccc1)S(=O)(=O)c1ccc(OC)cc1	-4	7	-24*	-2	1	0
COc1ccccc1N(CC(=O)NCCSCc1ccccc1)S(=O)(=O)c1ccccc1	-4	0	-15*	-2	nt	1
C[C@H](CO)N1C[C@H](C)[C@@H](CN(C)Cc2ccncc2)Oc2ccc(NC(=O)CCN3CCOCC3)cc2C1=O	0	2	0	-3	3	-2
COCC#Cc1cnc2c(c1)C(=O)N([C@@H](C)CO)C[C@@H](C)[C@H](CN(C)C(=O)c1cccc(F)c1)O2	11	0	-2	-3	6	-1
Oc1ccccc1/C=N/NC(=S)NC1CC2C=CC1C2 (centres undefined)	-3	1	-39*	nt	-1	-1
O=C(C[C@H]1C[C@H]2c3cc(NC(=O)C4CCOCC4)ccc3O[C@H]2[C@H](CO)O1)NCCc1ccccc1	-9	0	0	-1	-2	0
CCc1ccccc1Nc1ncnc2ccccc12	-6	0	-17	-2	-2	1
COc1ccc(S(=O)(=O)Nc2ccc3c(c2)C(=O)N([C@H](C)CO)C[C@H](C)[C@@H](CN(C)Cc2ccc(Oc4ccccc4)cc2)O3)cc1	0	0	5	1	22*	-2
Oc1ccccc1C=NNC(=S)NC1CC2C=CC1C2 (centres undefined)	0	0	-57	16	nt	-3
COc1ccc(S(=O)(=O)N2CCCCN3[C@H](C2)[C@H](c2ccc(C#CC(C)C)cc2)[C@@H]3CO)cc1	6	-1	2	1	16*	0
C[C@H](CO)N1C[C@H](C)[C@H](CN(C)Cc2ccc(C(=O)Nc3ccccc3N)cc2)Oc2ccc(NS(=O)(=O)c3ccccc3)cc2C1=O	32	1	-1	-2	13	-2
Cc1cccc2c(=O)cc(C)n(CC(N)=O)c12	-9	6	-28*	nt	-4	1
Cc1cc(C(=O)NCC(=O)OCC(=O)Nc2ccc(OC(F)F)cc2)ccc1[N+](=O)[O-]	1	0	-22*	-45	-10	-1
Oc1cccc2cc(Nc3ccccc3)cnc12	-6	0	-36	30*	1	14
C[C@H]1CN([C@@H](C)CO)C(=O)Cc2cc(NC(=O)CCCCCC(=O)Nc3ccccc3N)ccc2O[C@@H]1CN(C)S(C)(=O)=O	0	-23	2	14	5	0
CCCNC(=O)C[C@@H]1CC[C@H]2[C@@H](COc3ccc(NC(=O)c4ccc(Cl)cc4)cc3C(=O)N2C)O1	32	0	-3	nt	-5	nt
COc1ccc2c3c(n(C)c2c1)[C@@H](CO)N(C(=O)c1ccc(F)cc1)CC31CCN(C(=O)c2ccc(F)cc2)CC1	nt	-1	-7	nt	0	nt
SMILES	S100A4 MyoIIA	E-selectin induc	Ecoli rRNA inh	AF4-AF9 inh	SIRT5 inh	ERAP1 inh
C[C@@H]1CN([C@H](C)CO)C(=O)c2cccc(NC(=O)Nc3ccc(C(F)(F)F)cc3)c2O[C@H]1CN(C)C(=O)Nc1ccccc1	-6	0	-3	0	4	1
N#Cc1ccc(-c2nc3ccc(Br)cn3c2Cc2ccsc2)cc1	9	0	-2	-1	-2	1
Cc1noc(C)c1NC(=O)N(C)C[C@@H]1Oc2ccc(NC(=O)c3ccncc3)cc2C(=O)N([C@@H](C)CO)C[C@@H]1C	16	-5	5	0	11	1
C[C@@H]1CN([C@H](C)CO)C(=O)c2cccc(NS(=O)(=O)c3cn(C)cn3)c2O[C@H]1CN(C)C(=O)Nc1ccc(F)cc1	2	410*	1	-2	1	-4
C[C@H]1CN([C@@H](C)CO)S(=O)(=O)c2ccc(-c3cncnc3)cc2O[C@@H]1CN(C)Cc1cccnc1	1	0	-4	-1	-10	0
O=C(Cc1ccncc1)NCC[C@@H]1CC[C@@H](NC(=O)C2CCOCC2)[C@@H](CO)O1	102*	0	2	-1	-3	0
Cn1c2ccccc2c2cc([N+](=O)[O-])ccc21	-1	0	8	0	-1	4
CNC(=O)C1CC(=O)N(c2ccc(OCC(=O)NCc3ccccc3)cc2)C1 (centres undefined)	7	0	7	-2	25*	0
O=C(Cc1ccncc1)NCC[C@@H]1CC[C@H](NC(=O)C2CCOCC2)[C@H](CO)O1	7	0	1	0	-3	0
CCOc1ccccc1CNC(=O)CCCc1cn(C)c2ccccc12	-3	0	-9	49*	-5	-3
C=CC1C2C(C)=CC(C3C(=O)N(C)C(=O)C32)N1Cc1ccc(OC)cc1 (centres undefined)	3	nt	nt	-1	-5	1
COC(=O)C1=CN(Cc2ccc(F)cc2)C=C(C(=O)OC)C1c1cc(OC)c(OC)c(OC)c1	4	0	-24*	-18	-3	-8
O=S(=O)(Nc1ccc(N2CCCCC2)cc1)c1ccc(F)cc1	-7	1	-36*	10	-3	1
NC(=O)C1=C[C@H](c2coc3ccccc3c2=O)C[C@H](OCCCCO)O1	-4	0	4	-35	-7	-1
O=C(Nc1cc(F)ccc1F)N1CCCCN2[C@H](CO)[C@H](c3ccc(-c4ccccc4)cc3)[C@H]2C1	-3	-1	-59	7	29*	-2
CC(=O)c1cccc(NC(=S)NCCCCc2ccccc2)c1	8	0	-34*	3	3	2
CCCC#Cc1ccc2c(c1)O[C@@H](CN(C)C(=O)c1ccncc1)[C@H](C)CN([C@@H](C)CO)S2(=O)=O	3	118*	-3	-4	0	-1

High-throughput results as filed in PubChem BioAssay.
